Source: ChEMBL document CHEMBL4382246, “Synthesis, biological evaluation, and molecular docking investigation of 3-amidoindoles as potent tubulin polymerization inhibitors” (Eur J Med Chem, 2019)

Assays:
Format in all cases: functional, cell-based
T47D = assay: Cytotoxicity against human T47D cells after 72 hrs by MTT assay
Summary of the method: (§1)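 Lines kept in RPMI-1640 with 10% FBS. Cells were seeded at 2×10³ per well and allowed to attach for 24 h at 37 °C. Medium was then replaced with medium holding serial dilutions from 100 mM DMSO stocks, with 0.1% DMSO as negative control, for 72 h at 37 °C. […] IC50 was fitted from the concentration series as the mean ± SD of three independent experiments run in duplicate.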

MDA-MB-468 = assay: Cytotoxicity against human MDA-MB-468 cells after 72 hrs by MTT assay; conditions: MDA-MB-468, 72 h; summary of the method: as §1
MDA-MB-231 = assay: Cytotoxicity against human MDA-MB-231 cells after 72 hrs by MTT assay; conditions: MDA-MB-231, 72 h; summary of the method: as §1
MCF7 = assay: Cytotoxicity against human MCF7 cells after 72 hrs by MTT assay; conditions: MCF7, 72 h; summary of the method: as §1
Hs-578T = assay: Cytotoxicity against human Hs578T cells after 72 hrs by MTT assay; summary of the method: as §1
BT-549 = assay: Cytotoxicity against human BT549 cells after 72 hrs by MTT assay; conditions: BT-549, 72 h; summary of the method: as §1

Structure (SMILES)	IC50 (T47D)	IC50 (MDA-MB-468)	IC50 (MDA-MB-231)	IC50 (MCF7)	IC50 (Hs-578T)	IC50 (BT-549)
COc1cc(C(=O)Nc2c(C(=O)c3ccc(F)cc3)[nH]c3cc(Cl)ccc23)cc(OC)c1OC	76.2 µM	> 100 µM	46.6 µM	61.1 µM	> 100 µM	35.5 µM
COc1cc(C(=O)Nc2c(C(=O)c3ccc(F)c(F)c3)[nH]c3cc(Cl)ccc23)cc(OC)c1OC	> 100 µM	> 100 µM	> 100 µM	10.1 µM	64.6 µM	51.2 µM
COc1cc(C(=O)Nc2c(C(=O)c3cccs3)[nH]c3cc(C)ccc23)cc(OC)c1OC	> 100 µM	> 100 µM	> 100 µM	> 100 µM	> 100 µM	> 100 µM
COc1ccc2c(NC(=O)c3cc(OC)c(OC)c(OC)c3)c(C(=O)c3ccccc3)[nH]c2c1	> 100 µM	> 100 µM	> 100 µM	> 100 µM	> 100 µM	> 100 µM
COc1cc(C(=O)Nc2c(C(=O)c3ccc(F)cc3)[nH]c3ccccc23)cc(OC)c1OC	60.9 µM	> 100 µM	50.8 µM	77.9 µM	> 100 µM	42.6 µM
COc1cc(C(=O)Nc2c(C(=O)c3ccc(-c4ccccc4)cc3)[nH]c3cc(C)ccc23)cc(OC)c1OC	> 100 µM	> 100 µM	18.2 µM	> 100 µM	> 100 µM	> 100 µM
COc1cc(C(=O)Nc2c(C(=O)c3ccccc3)[nH]c3ccccc23)cc(OC)c1OC	> 100 µM	> 100 µM	17.2 µM	> 100 µM	> 100 µM	> 100 µM
COc1cccc(C(=O)c2[nH]c3ccccc3c2NC(=O)c2cc(OC)c(OC)c(OC)c2)c1	53.4 µM	> 100 µM	> 100 µM	> 100 µM	9.06 µM	65.5 µM
COc1cccc(C(=O)c2[nH]c3cc(Cl)ccc3c2NC(=O)c2cc(OC)c(OC)c(OC)c2)c1	52.4 µM	> 100 µM	> 100 µM	> 100 µM	> 100 µM	> 100 µM
COc1cc(C(=O)Nc2c(C(=O)c3cccs3)[nH]c3cc(Cl)ccc23)cc(OC)c1OC	31.4 µM	15.3 µM	> 100 µM	47.5 µM	49.2 µM	37.5 µM
COc1cc(C(=O)Nc2c(C(=O)c3ccc(C)cc3)[nH]c3cc(C)ccc23)cc(OC)c1OC	40.2 µM	75.1 µM	33.4 µM	69.5 µM	43.7 µM	69.8 µM
COc1cc(C(=O)Nc2c(C(=O)c3ccc(C)cc3)[nH]c3ccccc23)cc(OC)c1OC	20.1 µM	14.5 µM	12.6 µM	50 µM	50.5 µM	17.1 µM
COc1cc(C(=O)Nc2c(C(=O)c3ccco3)[nH]c3cc(Cl)ccc23)cc(OC)c1OC	> 100 µM	> 100 µM	> 100 µM	> 100 µM	> 100 µM	> 100 µM
COc1cc(C(=O)Nc2c(C(=O)c3ccccc3)[nH]c3cc(C)ccc23)cc(OC)c1OC	> 100 µM	> 100 µM	16.6 µM	32.7 µM	49.1 µM	42.3 µM
COc1cc(C(=O)Nc2c(C(=O)c3ccc(-c4ccccc4)cc3)[nH]c3ccccc23)cc(OC)c1OC	> 100 µM	> 100 µM	> 100 µM	> 100 µM	22.2 µM	> 100 µM
COc1ccc2c(NC(=O)c3cc(OC)c(OC)c(OC)c3)c(C(=O)c3ccc(C)cc3)[nH]c2c1	> 100 µM	> 100 µM	> 100 µM	> 100 µM	> 100 µM	> 100 µM
COc1cc(C(=O)Nc2c(C(=O)c3cccs3)[nH]c3ccccc23)cc(OC)c1OC	> 100 µM	> 100 µM	> 100 µM	> 100 µM	29.6 µM	> 100 µM
